Measured values published in ChEMBL document CHEMBL1126625, “7-Azetidinylquinolones as antibacterial agents. Synthesis and structure-activity relationships” (J Med Chem, 1993).
Converted amounts (≈) assume the structure as drawn.

What was measured:
Mus musculus = experiment: Blood level after oral administration in mice (50 mg/kg) was determined (area under the concentration-time curve recorded at 0.5, 1, 2, and 4 hour after dosing); assay type: ADME, organism-based; design: dose 50 mg/kg, time < 4 hr, route oral; conditions: in vivo
Procedure, shortened: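 Single oral dose of 50 mg/kg to mice. Blood taken from groups of six mice at 0.5, 1, 2 and 4 h after dosing. Serum levels measured by disk agar diffusion bioassay with Bacillus subtilis ATCC 6633 on Seed Agar, plates incubated 18 h at 37 °C, giving total activity in serum. AUC 0-4 h expressed as μg/mL […].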

Bacillus cereus = experiment: Minimum inhibitory concentration (MIC) preventing growth of Bacillus cereus; assay type: functional
Bacillus subtilis = experiment: Minimum inhibitory concentration (MIC) preventing growth of Bacillus subtilis; assay type: functional
Escherichia coli [1] = experiment: Minimum inhibitory concentration (MIC)preventing growth of Escherichia coli; assay type: functional
Escherichia coli [2] = experiment: Efficacy on systemic infections after oral administration in mice was determined against Escherichia coli HM-42; assay type: functional
Procedure, shortened: (§1)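 Mouse protection test using 4 groups of 10 mice. Mice were infected intraperitoneally with a bacterial suspension slightly above LD100. A single oral dose was given immediately after infection, with four doses, one per group, chosen from in vitro activity. Survival was scored after one week, and ED50 (total mg/kg protecting 50% of mice) was interpolated from group survival rates.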

Klebsiella pneumoniae = experiment: Minimum inhibitory concentration (MIC)preventing growth of Klebsiella pneumoniae; assay type: functional
Morganella morganii = experiment: Minimum inhibitory concentration (MIC) preventing growth of Morganella morganii; assay type: functional
Pseudomonas aeruginosa [3] = experiment: Efficacy on systemic infections after oral administration in mice was determined against Pseudomonas aeruginosa HS-116; assay type: functional; procedure, shortened: as §1
Proteus vulgaris = experiment: Minimum inhibitory concentration (MIC) preventing growth of Proteus vulgaris; assay type: functional
[4] = test system: Staphylococcus epidermidis; experiment: Minimum inhibitory concentration (MIC) preventing growth of Staphylococcus epidermidis; assay type: functional
Staphylococcus aureus [5] = experiment: Minimum inhibitory concentration (MIC) preventing growth of […]; assay type: functional
Staphylococcus aureus [6] = experiment: Efficacy on systemic infections after oral administration in mice was determined against […] HS-93; assay type: functional; procedure, shortened: as §1
Enterococcus faecalis = experiment: Minimum inhibitory concentration (MIC) preventing growth of Streptococcus faecalis ATCC 10541; assay type: functional
Enterobacter cloacae = experiment: Minimum inhibitory concentration (MIC)preventing growth of Enterobacter cloacae; assay type: functional
Pseudomonas aeruginosa [7] = experiment: Minimum inhibitory concentration (MIC)preventing growth of Pseudomonas aeruginosa; assay type: functional

| SMILES | AUC (Mus musculus) | MIC (Bacillus cereus) | MIC (Bacillus subtilis) | MIC (Escherichia coli [1]) | ED50 (Escherichia coli [2]) | MIC (Klebsiella pneumoniae) | MIC (Morganella morganii) | ED50 (Pseudomonas aeruginosa [3]) | MIC (Proteus vulgaris) | MIC [4] | MIC (Staphylococcus aureus [5]) | ED50 (Staphylococcus aureus [6]) | MIC (Enterococcus faecalis) | MIC (Enterobacter cloacae) | MIC (Pseudomonas aeruginosa [7]) |
| --- | --- | --- | --- | --- | --- | --- | --- | --- | --- | --- | --- | --- | --- | --- | --- |
| CNC1(C)CN(c2cc3c(cc2F)c(=O)c(C(=O)O)cn3C2CC2)C1 | 8.4 µg·h/mL | 0.25 µg/mL (≈ 0.724 µM) | 0.06 µg/mL (≈ 0.174 µM) | 0.06 µg/mL (≈ 0.174 µM) | 1.9 mg/kg | 0.06 µg/mL (≈ 0.174 µM) | 0.06 µg/mL (≈ 0.174 µM) | 69.8 mg/kg | 0.25 µg/mL (≈ 0.724 µM) | 0.25 µg/mL (≈ 0.724 µM) | 0.25 µg/mL (≈ 0.724 µM) | 16.5 mg/kg | 1 µg/mL (≈ 2.9 µM) | 0.12 µg/mL (≈ 0.347 µM) | 2 µg/mL (≈ 5.79 µM) |
| CCNC1CN(c2cc3c(cc2F)c(=O)c(C(=O)O)cn3C2CC2)C1 | 18.1 µg·h/mL | 0.25 µg/mL (≈ 0.724 µM) | 0.06 µg/mL (≈ 0.174 µM) | 0.06 µg/mL (≈ 0.174 µM) | – | 0.06 µg/mL (≈ 0.174 µM) | 0.5 µg/mL (≈ 1.45 µM) | – | 0.25 µg/mL (≈ 0.724 µM) | 0.25 µg/mL (≈ 0.724 µM) | 0.25 µg/mL (≈ 0.724 µM) | – | 2 µg/mL (≈ 5.79 µM) | 0.06 µg/mL (≈ 0.174 µM) | 2 µg/mL (≈ 5.79 µM) |
| CNC1CN(c2cc3c(cc2F)c(=O)c(C(=O)O)cn3C2CC2)C1 | 4.2 µg·h/mL | 0.12 µg/mL (≈ 0.362 µM) | 0.03 µg/mL (≈ 0.0905 µM) | 0.03 µg/mL (≈ 0.0905 µM) | 3.8 mg/kg | 0.03 µg/mL (≈ 0.0905 µM) | 0.03 µg/mL (≈ 0.0905 µM) | 145 mg/kg | 0.25 µg/mL (≈ 0.754 µM) | 0.12 µg/mL (≈ 0.362 µM) | 0.25 µg/mL (≈ 0.754 µM) | 36.3 mg/kg | 1 µg/mL (≈ 3.02 µM) | 0.03 µg/mL (≈ 0.0905 µM) | 0.5 µg/mL (≈ 1.51 µM) |
| CN(C)C1CN(c2c(F)cc3c(=O)c(C(=O)O)cn(C4CC4)c3c2F)C1 | 38.2 µg·h/mL | 0.25 µg/mL (≈ 0.688 µM) | 0.015 µg/mL (≈ 0.0413 µM) | 0.06 µg/mL (≈ 0.165 µM) | 1.7 mg/kg | 0.06 µg/mL (≈ 0.165 µM) | 0.12 µg/mL (≈ 0.33 µM) | 90.8 mg/kg | 0.25 µg/mL (≈ 0.688 µM) | 0.25 µg/mL (≈ 0.688 µM) | 0.25 µg/mL (≈ 0.688 µM) | 19.8 mg/kg | 1 µg/mL (≈ 2.75 µM) | 0.06 µg/mL (≈ 0.165 µM) | 2 µg/mL (≈ 5.5 µM) |
| CC1(N)CN(c2cc3c(cc2F)c(=O)c(C(=O)O)cn3C2CC2)C1 | 7 µg·h/mL | 0.12 µg/mL (≈ 0.362 µM) | 0.06 µg/mL (≈ 0.181 µM) | 0.06 µg/mL (≈ 0.181 µM) | 2.7 mg/kg | 0.12 µg/mL (≈ 0.362 µM) | 0.06 µg/mL (≈ 0.181 µM) | 62.2 mg/kg | 0.06 µg/mL (≈ 0.181 µM) | 0.12 µg/mL (≈ 0.362 µM) | 0.12 µg/mL (≈ 0.362 µM) | 36.1 mg/kg | 0.5 µg/mL (≈ 1.51 µM) | 0.12 µg/mL (≈ 0.362 µM) | 0.5 µg/mL (≈ 1.51 µM) |
| CNC1(C)CN(c2c(F)cc3c(=O)c(C(=O)O)cn(C4CC4)c3c2F)C1 | 15.8 µg·h/mL | 0.5 µg/mL (≈ 1.38 µM) | 0.12 µg/mL (≈ 0.33 µM) | 0.12 µg/mL (≈ 0.33 µM) | 1.4 mg/kg | 0.12 µg/mL (≈ 0.33 µM) | 0.12 µg/mL (≈ 0.33 µM) | 27.2 mg/kg | 1 µg/mL (≈ 2.75 µM) | 0.5 µg/mL (≈ 1.38 µM) | 0.5 µg/mL (≈ 1.38 µM) | 15 mg/kg | 1 µg/mL (≈ 2.75 µM) | 0.12 µg/mL (≈ 0.33 µM) | 2 µg/mL (≈ 5.5 µM) |
| CCNC1CN(c2c(F)cc3c(=O)c(C(=O)O)cn(C4CC4)c3c2F)C1 | 38.2 µg·h/mL | 0.25 µg/mL (≈ 0.688 µM) | 0.06 µg/mL (≈ 0.165 µM) | 0.06 µg/mL (≈ 0.165 µM) | 1.1 mg/kg | 0.06 µg/mL (≈ 0.165 µM) | 0.06 µg/mL (≈ 0.165 µM) | 89 mg/kg | 0.25 µg/mL (≈ 0.688 µM) | 0.25 µg/mL (≈ 0.688 µM) | 0.25 µg/mL (≈ 0.688 µM) | 16.6 mg/kg | 1 µg/mL (≈ 2.75 µM) | 0.06 µg/mL (≈ 0.165 µM) | 2 µg/mL (≈ 5.5 µM) |
| CNC1CN(c2c(F)cc3c(=O)c(C(=O)O)cn(C4CC4)c3c2F)C1 | 32.7 µg·h/mL | 0.25 µg/mL (≈ 0.716 µM) | 0.06 µg/mL (≈ 0.172 µM) | 0.03 µg/mL (≈ 0.0859 µM) | 1.5 mg/kg | 0.03 µg/mL (≈ 0.0859 µM) | 0.06 µg/mL (≈ 0.172 µM) | 28.5 mg/kg | 0.5 µg/mL (≈ 1.43 µM) | 0.12 µg/mL (≈ 0.344 µM) | 0.25 µg/mL (≈ 0.716 µM) | 10.6 mg/kg | 1 µg/mL (≈ 2.86 µM) | 0.03 µg/mL (≈ 0.0859 µM) | 0.5 µg/mL (≈ 1.43 µM) |
| NC1CN(c2c(F)cc3c(=O)c(C(=O)O)cn(C4CC4)c3c2F)C1 | 23 µg·h/mL | 0.12 µg/mL (≈ 0.358 µM) | 0.03 µg/mL (≈ 0.0895 µM) | 0.03 µg/mL (≈ 0.0895 µM) | 2.4 mg/kg | 0.03 µg/mL (≈ 0.0895 µM) | 0.03 µg/mL (≈ 0.0895 µM) | 141 mg/kg | 0.12 µg/mL (≈ 0.358 µM) | 0.12 µg/mL (≈ 0.358 µM) | 0.12 µg/mL (≈ 0.358 µM) | 16.2 mg/kg | 0.25 µg/mL (≈ 0.746 µM) | 0.06 µg/mL (≈ 0.179 µM) | 0.5 µg/mL (≈ 1.49 µM) |
| NC1CN(c2cc3c(cc2F)c(=O)c(C(=O)O)cn3C2CC2)C1 | 3 µg·h/mL | 0.12 µg/mL (≈ 0.378 µM) | 0.03 µg/mL (≈ 0.0945 µM) | 0.03 µg/mL (≈ 0.0945 µM) | 3.6 mg/kg | 0.03 µg/mL (≈ 0.0945 µM) | 0.03 µg/mL (≈ 0.0945 µM) | 82.2 mg/kg | 0.12 µg/mL (≈ 0.378 µM) | 0.12 µg/mL (≈ 0.378 µM) | 0.25 µg/mL (≈ 0.788 µM) | 44 mg/kg | 0.5 µg/mL (≈ 1.58 µM) | 0.03 µg/mL (≈ 0.0945 µM) | 0.25 µg/mL (≈ 0.788 µM) |
| NCC1CN(c2cc3c(cc2F)c(=O)c(C(=O)O)cn3C2CC2)C1 | 0 µg·h/mL | 0.25 µg/mL (≈ 0.754 µM) | 0.12 µg/mL (≈ 0.362 µM) | 0.12 µg/mL (≈ 0.362 µM) | – | 0.12 µg/mL (≈ 0.362 µM) | 0.12 µg/mL (≈ 0.362 µM) | – | 1 µg/mL (≈ 3.02 µM) | 0.25 µg/mL (≈ 0.754 µM) | 0.5 µg/mL (≈ 1.51 µM) | – | 0.5 µg/mL (≈ 1.51 µM) | 0.25 µg/mL (≈ 0.754 µM) | 1 µg/mL (≈ 3.02 µM) |
| CC1(N)CN(c2c(F)cc3c(=O)c(C(=O)O)cn(C4CC4)c3c2F)C1 | 20 µg·h/mL | 0.12 µg/mL (≈ 0.344 µM) | 0.03 µg/mL (≈ 0.0859 µM) | 0.06 µg/mL (≈ 0.172 µM) | 3.1 mg/kg | 0.03 µg/mL (≈ 0.0859 µM) | 0.12 µg/mL (≈ 0.344 µM) | 65.7 mg/kg | 0.25 µg/mL (≈ 0.716 µM) | 0.12 µg/mL (≈ 0.344 µM) | 0.12 µg/mL (≈ 0.344 µM) | 13 mg/kg | 0.5 µg/mL (≈ 1.43 µM) | 0.06 µg/mL (≈ 0.172 µM) | 0.5 µg/mL (≈ 1.43 µM) |
